Converted amounts (≈) assume the structure as drawn.
Legend:
Salmonella typhi = assay: Antimicrobial activity against Salmonella typhi MTCC 98 by broth microdilution method; type: functional, Salmonella enterica subsp. enterica serovar Typhi; conditions: Salmonella enterica
Streptococcus pneumoniae = assay: Antimicrobial activity against Streptococcus pneumoniae MTCC 1936 by broth microdilution method; type: functional
Bacillus subtilis = assay: Antimicrobial activity against Bacillus subtilis MTCC 441 by broth microdilution method; type: functional
Summary of the method: (§1)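 Broth microdilution following NCCLS. Compounds were diluted in 2% DMSO in water. Fungi were grown in Sabouraud dextrose broth. Inoculum was set to 10⁸ CFU mL⁻¹ by turbidity. A primary serial-dilution screen was followed by a secondary set of lower dilutions for primary actives. Tubes were incubated at 37 °C, with growth noted at 24 and 48 h. MIC was the highest dilution preventing turbidity after spot subculture.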

Vibrio cholerae = assay: Antimicrobial activity against Vibrio cholerae MTCC 3906 by broth microdilution method; type: functional
Escherichia coli = assay: Antimicrobial activity against Escherichia coli MTCC 443 by broth microdilution method; type: functional; summary of the method: as §1
[1] = system: Mycobacterium tuberculosis; assay: Antitubercular activity against Mycobacterium tuberculosis H37Rv at 250 ug/ml; type: functional
[2] = system: Mycobacterium tuberculosis; assay: Antitubercular activity against Mycobacterium tuberculosis H37Rv; type: functional
Summary of the method: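 M. tuberculosis H37Rv was grown on Lowenstein–Jensen medium with compound at a single concentration of 250, and compared against control tubes of medium alone with the organism. Results are given as % inhibition, and the concentration giving complete inhibition of colonies was taken as the active concentration.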

Candida albicans = assay: Antimicrobial activity against Candida albicans MTCC 227 by broth microdilution method; type: functional; summary of the method: as §1
[3] = Antioxidant activity assessed as ferric ion reducing activity using fe3+-TPTZ at 200 mg/ml measured as ascorbic acid per 100 g sample by FRAP assay; type: physicochemical
Summary of the method: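 FRAP assay, modified Benzie–Strain. Reagent combined TPTZ in 40 mM HCl, aqueous FeCl₃·6H₂O and acetate buffer at pH 3.6. Sample solution was mixed with 3 mL reagent and incubated 25 min at 37 °C. Fe(II)–TPTZ absorbance was read at 593 nm against an ascorbic acid standard. Results are given as ascorbic equivalents, mmol/100 g compound.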

Clostridium tetani = assay: Antimicrobial activity against Clostridium tetani MTCC 449 by broth microdilution method; type: functional
Aspergillus fumigatus = assay: Antimicrobial activity against Aspergillus fumigatus MTCC 3008 by broth microdilution method; type: functional; summary of the method: as §1

| Compound | MIC (Salmonella typhi) | MIC (Streptococcus pneumoniae) | MIC (Bacillus subtilis) | MIC (Vibrio cholerae) | MIC (Escherichia coli) | inhibition at 250 µg/mL [1] | MIC [2] | MIC (Candida albicans) | Activity [3] | MIC (Clostridium tetani) | MIC (Aspergillus fumigatus) |
| --- | --- | --- | --- | --- | --- | --- | --- | --- | --- | --- | --- |
| COc1ccc(-c2cc(-c3c(C)nn(-c4ccccc4)c3-n3ccnc3)c(C#N)c(N)n2)cc1 | 200 µg/mL (≈ 447 µM) | 125 µg/mL (≈ 279 µM) | 100 µg/mL (≈ 223 µM) | 200 µg/mL (≈ 447 µM) | 125 µg/mL (≈ 279 µM) | 94% | 62.5 µg/mL (≈ 140 µM) | > 1000 µg/mL | 400.22 mmol | 200 µg/mL (≈ 447 µM) | 1000 µg/mL (≈ 2230 µM) |
| COc1ccc(-c2cc(-c3c(C)nn(-c4ccccc4)c3-n3cnc(C)c3)c(C#N)c(N)n2)cc1 | 250 µg/mL (≈ 542 µM) | 100 µg/mL (≈ 217 µM) | 250 µg/mL (≈ 542 µM) | 62.5 µg/mL (≈ 135 µM) | 125 µg/mL (≈ 271 µM) | 56% |  | 500 µg/mL (≈ 1080 µM) | 178.82 mmol | 250 µg/mL (≈ 542 µM) | 1000 µg/mL (≈ 2170 µM) |
| Cc1nn(-c2ccccc2)c(-n2ccnc2)c1-c1cc(-c2ccco2)nc(N)c1C#N | 100 µg/mL (≈ 245 µM) | 100 µg/mL (≈ 245 µM) | 100 µg/mL (≈ 245 µM) | 100 µg/mL (≈ 245 µM) | 250 µg/mL (≈ 614 µM) | 96% | 25 µg/mL (≈ 61.4 µM) | 500 µg/mL (≈ 1230 µM) | 456.32 mmol | 150 µg/mL (≈ 368 µM) | > 1000 µg/mL |
| Cc1cn(-c2c(-c3cc(-c4ccco4)nc(N)c3C#N)c(C)nn2-c2ccccc2)cn1 | 200 µg/mL (≈ 475 µM) | 250 µg/mL (≈ 593 µM) | 500 µg/mL (≈ 1190 µM) | 200 µg/mL (≈ 475 µM) | 250 µg/mL (≈ 593 µM) | 92% | 100 µg/mL (≈ 237 µM) | > 1000 µg/mL | 397.24 mmol | 500 µg/mL (≈ 1190 µM) | > 1000 µg/mL |
| Cc1nn(-c2ccccc2)c(-n2ccnc2)c1-c1cc(-c2cccs2)nc(N)c1C#N | 500 µg/mL (≈ 1180 µM) | 100 µg/mL (≈ 236 µM) | 200 µg/mL (≈ 472 µM) | 62.5 µg/mL (≈ 148 µM) | 500 µg/mL (≈ 1180 µM) | 41% |  | > 1000 µg/mL | 205.48 mmol | 200 µg/mL (≈ 472 µM) | 500 µg/mL (≈ 1180 µM) |
| Cc1cn(-c2c(-c3cc(-c4cccs4)nc(N)c3C#N)c(C)nn2-c2ccccc2)cn1 | 250 µg/mL (≈ 571 µM) | 100 µg/mL (≈ 229 µM) | 500 µg/mL (≈ 1140 µM) | 100 µg/mL (≈ 229 µM) | 250 µg/mL (≈ 571 µM) | 23% |  | > 1000 µg/mL | 422.3 mmol | 500 µg/mL (≈ 1140 µM) | > 1000 µg/mL |
| Cc1nn(-c2ccccc2)c(-n2ccnc2)c1-c1cc(-c2cc3ccccc3oc2=O)nc(N)c1C#N |  | 100 µg/mL (≈ 206 µM) | 500 µg/mL (≈ 1030 µM) |  | 200 µg/mL (≈ 412 µM) |  |  | 500 µg/mL (≈ 1030 µM) | 401.22 mmol |  | 1000 µg/mL (≈ 2060 µM) |
| Cc1cn(-c2c(-c3cc(-c4cc5ccccc5oc4=O)nc(N)c3C#N)c(C)nn2-c2ccccc2)cn1 |  | 100 µg/mL (≈ 200 µM) | 200 µg/mL (≈ 400 µM) |  | 250 µg/mL (≈ 500 µM) |  |  | 250 µg/mL (≈ 500 µM) | 433.44 mmol |  | 500 µg/mL (≈ 1000 µM) |
| Cc1cn(-c2c(-c3cc(-c4ccc5c(c4)OC(C)(C)O5)nc(N)c3C#N)c(C)nn2-c2ccccc2)cn1 | 62.5 µg/mL (≈ 124 µM) | 500 µg/mL (≈ 993 µM) | 250 µg/mL (≈ 496 µM) | 500 µg/mL (≈ 993 µM) | 125 µg/mL (≈ 248 µM) | 78% |  | 1000 µg/mL (≈ 1990 µM) | 384.91 mmol | 500 µg/mL (≈ 993 µM) | 1000 µg/mL (≈ 1990 µM) |
| CC1(C)S[C@@H]2[C@H](NC(=O)[C@H](N)c3ccccc3)C(=O)N2[C@H]1C(=O)O [AMPICILLIN] | 100 µg/mL (≈ 286 µM) | 100 µg/mL (≈ 286 µM) | 250 µg/mL (≈ 715 µM) | 100 µg/mL (≈ 286 µM) | 100 µg/mL (≈ 286 µM) |  |  |  |  | 250 µg/mL (≈ 715 µM) |  |
| COC1=CC(=O)C[C@@H](C)[C@]12Oc1c(Cl)c(OC)cc(OC)c1C2=O [GRISEOFULVIN] |  |  |  |  |  |  |  | 500 µg/mL (≈ 1420 µM) |  |  | 100 µg/mL (≈ 283 µM) |
| NNC(=O)c1ccncc1 [ISONIAZID] |  |  |  |  |  |  | 0.2 µg/mL (≈ 1.46 µM) |  |  |  |  |
| CO[C@H]1/C=C/O[C@@]2(C)Oc3c(C)c(O)c4c(O)c(c(/C=N/N5CCN(C)CC5)c(O)c4c3C2=O)NC(=O)/C(C)=C\C=C\[C@H](C)[C@H](O)[C@@H](C)[C@@H](O)[C@@H](C)[C@H](OC(C)=O)[C@@H]1C [RIFAMPIN] |  |  |  |  |  | 98% | 0.15 µg/mL (≈ 0.182 µM) |  |  |  |  |
